A selection: hits, their analogues and other compounds. The true share with any hit is near 0.77%.
mIAP block – blocks mouse intestinal alkaline phosphatase. purified mouse IAP, CDP-Star luminescence, 30 min. inhibition, % at 10 µM. 0.2% of 330,000 active;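 active = inhibition of at least 40% at 10 µM in the primary screen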
mIAP act – increases mouse intestinal alkaline phosphatase activity | muIAP, CDP-Star luminescence, 30 min; stronger effect = higher value; 1 = vehicle-only enzyme signal, 0 = enzyme-free wells | activation factor at 10 µM | 0.24% of 330,000 active | AID 2805;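 active = activation factor of at least 2 at 20 µM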
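System: Mouse IAP enzyme | Also added: CDP-Star substrate | Dosing: Compounds dispensed in DMSO | Schedule: 30 min enzyme-substrate-compound incubation at room temperature | Technique: Chemiluminescence readout | Control set: DMSO-only wells and no-enzyme negative control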
bIAP inhibitor – intestinal alkaline phosphatase (bovine) inhibition; purified bovine IAP, CDP-star luminescence, 30 min; inhibition, % at 20 µM; 190,000 tested, under 10 active; AID 1019;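 active = over 50% inhibition of intestinal alkaline phosphatase at 20 µM in the single-dose screen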
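Incubation: 30 min reaction at room temperature / Material: purified bovine intestinal alkaline phosphatase (IAP) enzyme / Input: enzyme at 1/65,000,000 dilution / Dosing: 20 µM single dose / Signal: CDP-star luminescence signal / Reagent: CDP-star chemiluminescent phosphatase substrate, 30 µM final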
hIAP activ – increases human intestinal alkaline phosphatase activity. P09923. purified human IAP, CDP-Star luminescence, 30 min; stronger effect = higher value; 1 = vehicle-only enzyme, 0 = enzyme-free background. activation factor at 10 µM. 0.16% of 330,000 active. AID 2524;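 active = activation factor of the enzyme at least 2-fold when tested at 20 µM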
Target sequence (P09923 whole entry, looked up): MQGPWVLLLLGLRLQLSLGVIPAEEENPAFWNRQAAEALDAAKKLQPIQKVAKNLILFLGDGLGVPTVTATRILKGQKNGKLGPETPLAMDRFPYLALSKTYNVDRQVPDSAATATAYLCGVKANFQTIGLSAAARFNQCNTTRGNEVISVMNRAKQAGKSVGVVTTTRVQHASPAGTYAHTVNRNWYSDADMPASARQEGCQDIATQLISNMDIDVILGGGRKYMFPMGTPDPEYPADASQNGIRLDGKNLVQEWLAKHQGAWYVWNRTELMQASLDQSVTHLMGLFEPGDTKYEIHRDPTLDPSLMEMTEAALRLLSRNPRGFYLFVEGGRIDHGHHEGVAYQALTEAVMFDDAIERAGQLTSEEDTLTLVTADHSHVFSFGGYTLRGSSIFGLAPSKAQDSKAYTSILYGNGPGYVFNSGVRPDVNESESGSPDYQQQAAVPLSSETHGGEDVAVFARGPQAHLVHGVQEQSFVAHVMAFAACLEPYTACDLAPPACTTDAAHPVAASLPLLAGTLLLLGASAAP
hIAP block – human IAP inhibition. inhibition, % at 10 µM. 0.12% of 330,000 active. P09923. purified IAP, CDP-Star luminescence, 30 min;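 active = inhibition reaching a set limit with compound at 10 µM in the primary screen, cut at about 35% in these data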
bIAP activator – intestinal alkaline phosphatase (bovine) activation; purified bovine IAP, CDP-star luminescence, 30 min; stronger effect = higher value; fold of DMSO-control signal, blank-subtracted; activation factor at 20 µM; 0.17% of 200,000 active; AID 1016;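 active = activation factor of 2 or more at 20 µM, a signal rise over negative controls twice the positive control's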
mIAP inh conf – mouse IAP inhibition confirmation; shares compounds with mIAP block; purified mouse IAP, CDP-Star luminescence, 30 min; inhibition, % at 10 µM; 4.7% of 11,000 active;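 active = inhibition of at least 40% at 10 µM in either of the two replicates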
Each line names hits and unclear results; the compound was inactive in the other large screens (follow-up assays come after a bar, where shown).

C[C@@H]1C=C(C(=O)O)O[C@H](OCc2ccc(CO)cc2)C1	none
Fc1ccc2[nH]c3c(NCc4ccccc4)ncnc3c2c1	mIAP act 2.7 (no result: bIAP inhibitor, bIAP activator) | mIAP inh conf inactive
CCOc1ccccc1C(=O)NC1CC2CCCC(C1)N2Cc1nnnn1Cc1ccco1 (stereo not drawn)	none
Cn1cccc1C(=O)OCc1cc(Cl)cc2c1OCOC2	none | mIAP inh conf 24.1
S=C(NCCc1ccccc1)Nc1ccccc1Cl	none
CCOC(=O)CN1NC2(CCCCCCC2)NC1=S	none (no result: bIAP inhibitor, bIAP activator)
Cc1cc(/C=C2\SC(=S)NC2=O)c(C)[nH]1	mIAP block 70.4 | mIAP inh conf 87.1
O=C(N/N=C/c1ccc(O)c(O)c1O)/C(=C/c1ccc([N+](=O)[O-])cc1)NC(=O)c1ccccc1	mIAP block 54.8 | mIAP inh conf 59.5
Cc1cc2c(c(CO)c1CCO)C(=O)[C@@H](C)[C@@H]2O	none (no result: bIAP inhibitor, bIAP activator)
O=C(Cc1ccc2c(c1)OCO2)NN=Cc1ccc([N+](=O)[O-])o1	mIAP block 54.2 (no result: bIAP inhibitor, bIAP activator) | mIAP inh conf 69.0
O=C(Cc1cccc2ccccc12)N/N=C/c1ccc(F)cc1	none
Cc1ccccc1NC(=S)NCCSc1ccc(Cl)cc1	none (no result: bIAP inhibitor)
Cn1c(N=Nc2ccccc2)nc2ccccc21	none (no result: bIAP inhibitor)
O=C(CSCc1cnn(-c2ccccc2)c1-n1cccc1)NCc1cccnc1	none
Cc1ccc(Cl)cc1NC(=O)c1cc(S(=O)(=O)N2CCOCC2)cn1C	none (no result: bIAP inhibitor, bIAP activator)
COc1ccc(NC(=O)CNc2ccc(C#N)cc2)cc1	none
Cc1ccc(NC(=S)NCCN(C2CCCCC2)C2CCCC2)cc1	none (no result: bIAP inhibitor)
COc1ccc(C(C)NC(=S)NCc2ccc(F)cc2)cc1 (stereo not drawn)	none (no result: bIAP inhibitor, bIAP activator)
COc1cc2c(ccc3cc(OC)c(OC)c(O)c32)cc1O	mIAP block 50.5 (no result: bIAP inhibitor, bIAP activator) | mIAP inh conf 58.2
Cc1cc(/C=C2\SC(=S)NC2=O)c(C)n1-c1cccc(O)c1	mIAP block 76.4 (no result: bIAP inhibitor, bIAP activator) | mIAP inh conf 74.7
COc1ccc(CCNC(=O)Nc2cc(F)c(F)cc2Cl)cc1OC	none (no result: bIAP inhibitor, bIAP activator)
COc1cc([C@@H]2c3cc4c(cc3[C@@H](O[C@@H]3O[C@@H]5CO[C@@H](C)O[C@H]5[C@H](O)[C@H]3O)[C@H]3COC(=O)[C@H]23)OCO4)cc(OC)c1O	none (no result: bIAP inhibitor, bIAP activator)
NS(=O)(=O)c1ccc(-c2ccc(/C=C3\NC(=S)NC3=O)o2)cc1	mIAP block 89.7 (no result: bIAP inhibitor, bIAP activator) | mIAP inh conf 76.9
OC(COC(c1ccc(F)cc1)c1ccc(F)cc1)CN1CCCC(C(F)(F)F)C1 (stereo not drawn)	none (no result: bIAP inhibitor, bIAP activator)
COc1ccccc1OCC(=O)NNC(=O)CCCC(=O)NNC(=O)COc1ccccc1OC	none (no result: bIAP inhibitor, bIAP activator)
Cc1ccc(S(=O)(=O)N2[C@@H](c3ccc(C(C)C)cc3)C(C(=O)O)=C[C@H]2C(C)(C)C)cc1	none (no result: bIAP inhibitor, bIAP activator)
CCN(CC)S(=O)(=O)c1ccc(NC(=O)Nc2cccc(C(F)(F)F)c2)cc1	mIAP act 2.8 | mIAP inh conf inactive
C#CCOCCOCCOCCNc1nc(N2CCN(C(=O)CCCCCCCCCCNC(=O)[C@@H](CCSC)n3cc(CCO)nn3)CC2)nc(N2CCN(C(=O)CCCCCCCCCCNC(=O)[C@H]([C@@H](C)CC)n3cc(CCCCN=C(N)N)nn3)CC2)n1	mIAP act 22 (no result: bIAP inhibitor, bIAP activator) | mIAP inh conf inactive
Cc1nc(N)sc1-c1csc(Nc2cccc(C(=O)O)c2)n1	mIAP block 51.9 (no result: bIAP inhibitor, bIAP activator) | mIAP inh conf 54.0
CC1CCCN(CCCNC(=O)c2ccc3c(c2)N(Cc2ccccc2F)C(=O)c2ccccc2S3(=O)=O)C1 (stereo not drawn)	none (no result: bIAP inhibitor, bIAP activator)
O=C1OC2(c3ccccc31)c1cc(I)c(O)c(I)c1Oc1c2cc(I)c(O)c1I	mIAP block 44.4 (no result: bIAP inhibitor, bIAP activator) | mIAP inh conf 64.4
Nc1nc(-c2cccs2)cs1	mIAP block 46.0 | mIAP inh conf 52.3
CN(C)C1=NC(=O)/C(=C/c2ccc(-c3ccc(S(N)(=O)=O)cc3)o2)S1	mIAP block 49.9 (no result: bIAP inhibitor, bIAP activator) | mIAP inh conf 49.7
O=C(N/N=C/c1ccc([N+](=O)[O-])o1)c1ccncc1	mIAP block 43.3 (no result: bIAP inhibitor, bIAP activator) | mIAP inh conf 48.0
S=C(NCc1ccc(Cl)cc1)Nc1ccccc1	none
C(=N\C(/N=C/c1ccco1)c1ccco1)/c1ccco1	mIAP block 73.0 | mIAP inh conf 74.9
COc1ccc(S(=O)(=O)N(C)C[C@H]2Oc3ccc(NC(=O)Nc4ccc(C(F)(F)F)cc4)cc3C(=O)N([C@H](C)CO)C[C@@H]2C)cc1	none (no result: bIAP inhibitor, bIAP activator)
S=C(NCc1ccc(Cl)cc1)Nc1ccccc1Cl	none
CCCC(=O)Nc1cccc(-c2nc3ccccc3c(=O)o2)c1	none
O=C(Nc1ccccc1-c1ccccc1)NC1CC2CCCC(C1)N2Cc1ccc(F)cc1 (stereo not drawn)	mIAP act 5.05, bIAP activator 5.8 | mIAP inh conf inactive
NS(=O)(=O)c1ccc(-c2ccc(/C=C3\SC(=S)N(C4CCS(=O)(=O)C4)C3=O)o2)cc1 (stereo not drawn)	mIAP block 80.2 (no result: bIAP inhibitor, bIAP activator) | mIAP inh conf 87.4
CC(/C=C/c1ccccc1)=N\Nc1nc2c(c(=O)[nH]c(=O)n2C)n1CCO	none (no result: bIAP inhibitor, bIAP activator)
O=C(N/N=C/c1cn(Cc2cccc(F)c2)c2ccccc12)c1cc(O)cc(O)c1	mIAP block 67.6 (no result: bIAP inhibitor, bIAP activator) | mIAP inh conf 67.3
O=C(Nc1cccc(C(F)(F)F)c1)C1CC(=O)N(CCc2ccccc2)C1 (stereo not drawn)	none (no result: bIAP inhibitor, bIAP activator)
O=c1c(O[C@@H]2O[C@H](CO)[C@H](O)[C@H](O)[C@H]2O)c(-c2ccc(O)c(O)c2)oc2cc(O)cc(O)c12	none (no result: mIAP block, mIAP act, hIAP activ, hIAP block)
CC(=C\c1ccco1)/C=C1/SC(=S)N(CC(=O)O)C1=O	mIAP block 50.9 (no result: bIAP inhibitor, bIAP activator) | mIAP inh conf 50.1
FC(F)(F)c1nnc2ccc(NCc3ccccc3)nn12	none
O=C(CN1C(=O)/C(=C/c2ccco2)SC1=S)Nc1ccc(O)c(C(=O)O)c1	mIAP block 74.6 (no result: bIAP inhibitor, bIAP activator) | mIAP inh conf 75.8
O=C(N/N=C/c1ccc([N+](=O)[O-])o1)c1ccccc1NS(=O)(=O)c1cccs1	mIAP block 53.4 (no result: bIAP inhibitor, bIAP activator) | mIAP inh conf 62.5
CCOc1ccc(NC(=O)CN2C(=O)COc3ccc(S(=O)(=O)N4CCCCC4)cc32)cc1	none (no result: bIAP inhibitor, bIAP activator)
c1ccc(-[n+]2nc(Nc3cccc4ccccc34)sc2-c2c3ccccc3cc3ccccc23)cc1	none (no result: bIAP inhibitor, bIAP activator)
CC1=C(C#N)C(=O)NC(=O)/C1=C/c1ccc(-c2ccc(S(N)(=O)=O)cc2)o1	mIAP block 54.0 | mIAP inh conf 70.0
Cn1c(=O)c2c(nc(NC3CCCCC3)n2CC(=O)C23CC4CC(CC(C4)C2)C3)n(C)c1=O	mIAP act 2 | mIAP inh conf inactive
CCOC(=O)/C(N=Nc1sc(C(=O)OCC)c(C)c1C(=O)OCC)=C(\C)O	none
COc1ccc(OCCNC(=O)Nc2cc(F)c(F)cc2Cl)cc1	none
C#CCOCCOCCOCCNc1nc(N2CCN(C(=O)CCCCCCCCCCNC(=O)[C@H](CCCCN)n3cc(C)nn3)CC2)nc(N2CCN(C(=O)CCCCCCCCCCNC(=O)[C@@H]([C@H](C)CC)n3cc(CCCCCN)nn3)CC2)n1	mIAP act 3 (no result: bIAP inhibitor, bIAP activator) | mIAP inh conf inactive
OC[C@@H]1[C@@H](c2ccc(Cl)cc2)C(c2cccc(Cl)c2)=NN1c1ccccc1	mIAP act 2.3 (no result: bIAP inhibitor, hIAP activ, hIAP block, bIAP activator) | mIAP inh conf inactive
O=C1c2cccc(O)c2C(=O)c2c(O)cc(CO)cc21	mIAP block 45 (no result: bIAP inhibitor, bIAP activator) | mIAP inh conf 52
Oc1c(C=C2N=c3ccccc3=N2)sc(=S)n1-c1ccc(F)cc1	none | mIAP inh conf 38.5
CS(=O)(=O)NCCNC(=O)c1cc(OCC(F)(F)F)ccc1OCC(F)(F)F	none
COc1cccc(NC(=O)NC2CCCc3ccccc32)c1 (stereo not drawn)	mIAP act 2.84 | mIAP inh conf inactive

Screens deposited in PubChem BioAssay by Sanford-Burnham Center for Chemical Genomics.
